Experimental data taken from paper PMC4015637 (Anticancer research, 2014).
Where two headings read alike, the source gives them in different places.

Experiments:
[1] = In vitro metabolic stability in rat liver microsomes; assay type: in vitro ADME; details: 0.5 μM compound, 1 mg/ml microsomal protein, NADPH, 37°C, n=3, mean±S.D.
How it was run: (§1)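 Pooled liver microsomes (1 mg/ml protein) with 0.5 μM test compound, added from acetonitrile stock, in 0.2 M phosphate pH 7.4 with NADPH-regenerating system (1.3 mM NADP+, 3.3 mM glucose-6-phosphate, 0.4 U/ml G6P dehydrogenase), shaken at 37°C. Samples at 5–120 min quenched in acetonitrile with deuterated internal standard, centrifuged, and analysed by LC-MS/MS for % remaining. Half-life reported; n=3, mean±S.D.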

[2] = In vitro metabolic stability in mouse liver microsomes; assay type: in vitro ADME; details: 0.5 μM compound, 1 mg/ml microsomal protein, NADPH, 37°C, n=3, mean±S.D.
How it was run: as §1

[3] = In vitro metabolic stability in monkey liver microsomes; assay type: in vitro ADME; details: 0.5 μM compound, 1 mg/ml microsomal protein, NADPH, 37°C, n=3, mean±S.D.
How it was run: as §1

[4] = assay type: in vitro ADME, human, rat, mouse, monkey, dog
[5] = target: T1, rat CYP24A1 (Rattus norvegicus, UniProt Q09128); assay: Metabolism by purified recombinant CYP24A1 in reconstituted system; assay type: in vitro ADME; details: phospholipid vesicles, 0.025 mol secosteroid/mol phospholipid, 1 μM rat CYP24A1, 1 h
T1 sequence (Q09128 36-514): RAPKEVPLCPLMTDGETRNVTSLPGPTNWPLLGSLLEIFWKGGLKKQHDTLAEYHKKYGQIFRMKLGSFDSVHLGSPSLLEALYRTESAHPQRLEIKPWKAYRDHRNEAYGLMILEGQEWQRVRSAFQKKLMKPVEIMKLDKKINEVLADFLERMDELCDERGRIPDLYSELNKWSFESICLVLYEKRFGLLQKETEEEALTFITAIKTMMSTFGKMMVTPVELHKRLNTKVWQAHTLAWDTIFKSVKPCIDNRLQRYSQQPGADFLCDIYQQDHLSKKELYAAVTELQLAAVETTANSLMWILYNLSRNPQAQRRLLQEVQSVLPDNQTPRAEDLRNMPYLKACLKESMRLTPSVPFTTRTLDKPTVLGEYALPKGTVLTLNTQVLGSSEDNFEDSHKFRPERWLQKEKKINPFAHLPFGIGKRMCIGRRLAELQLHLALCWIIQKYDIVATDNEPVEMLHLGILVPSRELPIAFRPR
How it was run: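 Reconstituted system: purified recombinant rat CYP24A1 (1 μM), adrenodoxin (15 μM) and adrenodoxin reductase (4 μM). Test compound incorporated into phospholipid vesicles at 0.025 mol secosteroid/mol phospholipid. Incubated 1 h. Products extracted with dichloromethane and resolved by reverse-phase HPLC. Result expressed as percentage conversion of substrate to products and number of products.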

[6] = In vitro metabolic stability in human liver microsomes; assay type: in vitro ADME; details: 0.5 μM compound, 1 mg/ml microsomal protein, NADPH, 37°C, n=3, mean±S.D.
How it was run: as §1

[7] = tested on: male C57/BL6 mice; assay: In vivo toxicity study; details: for calcification in organs / histopathological analysis of the major organs (liver, heart, kidney) / toxicity in vivo (clinical pathology chemistry profile, complete blood count): 60 μg/kg i.p., three weeks
[8] = In vitro metabolic stability in dog liver microsomes; assay type: in vitro ADME; details: 0.5 μM compound, 1 mg/ml microsomal protein, NADPH, 37°C, n=3, mean±S.D.
How it was run: as §1

[9] = target: T2, human CYP27A1 (Homo sapiens, UniProt Q02318); assay: Metabolism by purified recombinant CYP27A1 in reconstituted system; assay type: in vitro ADME; details: 50 μM substrate in 0.45% cyclodextrin, 1 μM human CYP27A1, 1 h incubation
T2 sequence (Q02318 34-531): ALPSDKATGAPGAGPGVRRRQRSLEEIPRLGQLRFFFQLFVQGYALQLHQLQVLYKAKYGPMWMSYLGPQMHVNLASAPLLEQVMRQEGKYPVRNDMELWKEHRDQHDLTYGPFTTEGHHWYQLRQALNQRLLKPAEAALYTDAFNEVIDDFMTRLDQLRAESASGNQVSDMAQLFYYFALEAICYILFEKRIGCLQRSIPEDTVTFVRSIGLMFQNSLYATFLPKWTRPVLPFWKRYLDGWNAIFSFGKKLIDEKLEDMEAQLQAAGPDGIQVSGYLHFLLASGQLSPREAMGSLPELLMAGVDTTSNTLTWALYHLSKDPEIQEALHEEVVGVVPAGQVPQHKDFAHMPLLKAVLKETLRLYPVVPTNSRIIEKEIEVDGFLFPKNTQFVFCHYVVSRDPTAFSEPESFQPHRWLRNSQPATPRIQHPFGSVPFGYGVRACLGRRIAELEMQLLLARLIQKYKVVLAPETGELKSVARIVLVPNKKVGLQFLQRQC
How it was run: (§2)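 Reconstituted system: adrenodoxin (15 μM), adrenodoxin reductase (4 μM), purified recombinant human CYP11A1 or CYP27A1 (1 μM). Substrate at 50 μM final, solubilised in 0.45% 2-hydroxypropyl-β-cyclodextrin. Incubation 1 h, extended for some analogs to 2 h (CYP11A1) or 3 h (CYP27A1). Products extracted with dichloromethane and resolved by reverse-phase HPLC. Read-outs are % substrate conversion and number of products.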

[10] = target: T3, human CYP11A1 (Homo sapiens, UniProt P05108); assay: Metabolism by purified recombinant CYP11A1 in reconstituted system; assay type: in vitro ADME; details: 50 μM substrate in 0.45% cyclodextrin, 1 μM human CYP11A1, 1 h incubation
T3 sequence (P05108 40-521): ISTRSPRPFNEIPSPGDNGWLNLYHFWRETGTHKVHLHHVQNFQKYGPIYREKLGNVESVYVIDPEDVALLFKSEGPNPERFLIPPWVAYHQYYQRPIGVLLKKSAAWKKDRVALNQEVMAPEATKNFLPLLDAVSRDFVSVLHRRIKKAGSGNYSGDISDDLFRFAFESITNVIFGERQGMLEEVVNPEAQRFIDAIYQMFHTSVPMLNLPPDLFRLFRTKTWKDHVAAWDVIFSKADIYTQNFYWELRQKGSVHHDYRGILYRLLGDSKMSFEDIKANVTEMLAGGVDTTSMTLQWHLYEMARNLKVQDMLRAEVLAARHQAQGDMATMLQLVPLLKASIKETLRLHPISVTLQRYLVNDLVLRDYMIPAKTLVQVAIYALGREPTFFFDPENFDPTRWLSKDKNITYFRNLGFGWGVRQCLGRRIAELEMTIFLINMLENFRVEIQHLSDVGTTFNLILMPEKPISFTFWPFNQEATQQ
How it was run: as §2

[11] = tested on: rats; details: 3 μg/kg for seven consecutive days; cited from earlier work
[12] = tested on: mice; details: up to 30 μg/kg for three weeks; cited from earlier work
[13] = tested on: mice or rats; details: cited from earlier work
[14] = 60 μg/kg i.p. once daily for three weeks

| Compound | half-life in liver microsomes, Rat [1] [min] | half-life in liver microsomes, Mouse [2] [min] | half-life in liver microsomes, Monkey [3] [min] | half-life in liver microsomes, average of five different species [4] [min] | CYP24A1 No. of different products (at least 2% of total secosteroids) [5] | half-life in liver microsomes, Human [6] [min] | body weight [7, 14] [g] | serum calcium [7, 14] [mg/dL] | calcification in organs [7] | histopathological analysis of the major organs (liver, heart, kidney) [7] | toxicity in vivo (clinical pathology chemistry profile, complete blood count) [7] | half-life in liver microsomes, Dog [8] [min] | CYP27A1 No. of different products (at least 2% of total secosteroids) [9] | other results |
| --- | --- | --- | --- | --- | --- | --- | --- | --- | --- | --- | --- | --- | --- | --- |
| C=C1CC[C@H](O)C/C1=C/C=C1\CCC[C@@]2(C)C1CC[C@@H]2[C@@](C)(O)CCCC(C)C (stereo partly drawn) [20R(OH)D3, 20R-hydroxyvitamin D3] | 19 ± 3 | 25 ± 1 | 15 ± 1 | 30 | 4 | 34 ± 2 | 25 ± 1 | 8.6 ± 0.77 | Calcification was not present | unremarkable histology | did not show toxicity | 21 ± 2 | 3 | CYP27A1 % conversion of substrate to products [9]: 90% |
| C=C1CC[C@H](O)C/C1=C/C=C1\CCC[C@@]2(C)[C@H]1CC[C@@H]2[C@@](C)(O)CCCC(C)C [20S(OH)D3, 20S-hydroxyvitamin D3] | 43 ± 1 | 42 ± 2 | 37 ± 1 | 50 | 3 | 60 ± 4 | 25 ± 1 | 8.8 ± 0.66 | Calcification was not present | six out of the seven mice treated with 20S(OH)D3 show unremarkable histology | did not show toxicity | 47 ± 1 | 3 | CYP11A1 % conversion of substrate to products [10]: 21%; CYP11A1 No. of different products (at least 2% of total secosteroids) [10]: 3; effect on systemic calcium levels [11]: no effect on systemic calcium levels; effect on systemic calcium levels [12]: no effect on systemic calcium levels; highest possible dose that does not cause noticeable cytotoxic effects ([7]; i.p. once daily for three weeks, stated as probable): 60 µg/kg |
| C=C1/C(=C\C=C2/CCC[C@]3(C)[C@@H]([C@H](C)CCCC(C)(C)O)CC[C@@H]23)C[C@@H](O)C[C@@H]1O [1,25(OH)2D3, 1,25-dihydroxy vitamin D3, reference compound] |  |  |  |  |  |  |  |  |  |  |  |  |  | dose reported to generate hypercalcemia ([13]; mice (ref 37) or rats (ref 20)): ≥ 1 µg/kg; body weight ([7]; 2 μg/kg i.p. once daily for three weeks): 21 ± 1 g; serum calcium ([7]; 2 μg/kg i.p. once daily for three weeks, positive control): 14.6 ± 0.48 mg/dL |
| C=C1CC[C@H](O)C/C1=C/C=C1\CCC[C@]2(C)[C@@H]([C@H](C)CCCC(C)(C)O)CC[C@@H]12 [25(OH)D3, 25-hydroxyD3] |  |  |  |  |  |  |  |  |  |  |  |  |  | dose reported to generate hypercalcemia ([13]; in vivo): ≥ 1 µg/kg |
